The results in this text go back to ChEMBL document CHEMBL2401716, “Design and stereoselective synthesis of novel isosteviol-fused pyrazolines and pyrazoles as potential anticancer agents” (Eur J Med Chem, 2013).

Holding throughout (format): functional, cell-based
The subject of one experiment is Raji. As to the kind of experiment: Antiproliferative activity against human Raji cells after 48 hrs by MTT assay. The gist of the method: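 Human B-lymphoma Raji line kept in RPMI-1640 with 10% FBS and 100 U/mL penicillin at 37 °C, 5% CO2, humidified. Cells were plated in 96 wells and treated with compounds for 48 h. MTT (0.5 mg/mL) was added for 4 h, then formazan was taken up in DMSO after supernatant removal and read at 570 nm. Cisplatin served as positive control.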
(In general: Tetrazolium assays rely on reduction of a dye to a coloured formazan, in cell work by metabolically active cells.)

The next experiment concerns HeLa. As to the kind of experiment: Antiproliferative activity against human HeLa cells after 48 hrs by MTT assay. The gist of the method: (§1)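 Cells seeded in 96-well plates and exposed to compounds for 48 h at 37 °C, 5% CO2. MTT (0.5 mg/mL) then added for 4 h. Supernatant removed, formazan dissolved in DMSO, and OD read at 570 nm. Cisplatin served as positive control.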

The next experiment deals with SGC-7901. In words: Antiproliferative activity against human SGC7901 cells after 48 hrs by MTT assay. Conditions: SGC-7901, 48 h. In outline: as §1
The next experiment has as its system A549. As to the kind of experiment: Antiproliferative activity against human A549 cells after 48 hrs by MTT assay. The note with it: A549, 48 h. In outline: as §1

In general, IC50 refers to the concentration at which inhibition is half-maximal. For `CCOC(=O)[C@]1(C)CCC[C@@]2(C)[C@@H]3CC[C@@]4(C)C[C@]3(CC[C@@H]21)[C@@H]1CN(c2ccc(C)cc2)N=C14`, the IC50 with Raji turned out to be 3.91 µM; in the experiment with HeLa, 29.1 µM; in the experiment on SGC-7901, 29.4 µM; in the experiment on A549, 13.7 µM.
Taken in the same sequence, the figures for `CCOC(=O)[C@]1(C)CCC[C@@]2(C)[C@@H]3CC[C@@]4(C)C[C@]3(CC[C@@H]21)[C@@H]1CN(c2cccc(C(F)(F)F)c2)N=C14` were 7.21 µM, > 50 µM, > 50 µM and > 50 µM.
Turning to `CCOC(=O)[C@]1(C)CCC[C@@]2(C)[C@@H]3CC[C@@]4(C)C[C@]3(CC[C@@H]21)[C@@H]1CN(c2cccc(C)c2C)N=C14`, the IC50 in the experiment with Raji is 8.82 µM; in the experiment on HeLa it was > 50 µM; in the experiment with SGC-7901 it was 31.9 µM; in the experiment on A549 it was > 50 µM.
For `CCOC(=O)[C@]1(C)CCC[C@@]2(C)[C@@H]3CC[C@@]4(C)C[C@]3(CC[C@@H]21)[C@@H]1CN(c2c(C)cccc2C)N=C14`, the IC50 in the experiment with Raji worked out at 5.63 µM; with HeLa, 28.8 µM; in the experiment with SGC-7901, 16.6 µM; in the experiment with A549, 17.6 µM.
On to `CCOC(=O)[C@]1(C)CCC[C@@]2(C)[C@@H]3CC[C@@]4(C)C[C@]3(CC[C@@H]21)[C@@H]1CN(c2ccc(C)c(C)c2)N=C14`, for which the IC50 is 8.36 µM in the experiment with Raji, > 50 µM with HeLa, 32.5 µM in the experiment with SGC-7901 and > 50 µM in the experiment on A549.
With `CCOC(=O)[C@]1(C)CCC[C@@]2(C)[C@@H]3CC[C@@]4(C)C[C@]3(CC[C@@H]21)c1cnn(-c2ccccc2F)c14`, the IC50 in the experiment with Raji was 4.15 µM; with HeLa it was > 50 µM; with SGC-7901, 35.6 µM; in the experiment on A549, 27 µM.
Consider `CCOC(=O)[C@]1(C)CCC[C@@]2(C)[C@@H]3CC[C@@]4(C)C[C@]3(CC[C@@H]21)c1cnn(-c2cccc(F)c2)c14`, for which the IC50 with Raji was 3.4 µM; in the experiment with HeLa, > 50 µM; with SGC-7901, 35.8 µM; in the experiment with A549, 19.2 µM.
The matching figures for `CCOC(=O)[C@]1(C)CCC[C@@]2(C)[C@@H]3CC[C@@]4(C)C[C@]3(CC[C@@H]21)c1cnn(-c2ccc(F)cc2)c14`: 7.01 µM, > 50 µM, 25.6 µM and 22.3 µM.
Taken in the same sequence, the figures for `CCOC(=O)[C@]1(C)CCC[C@@]2(C)[C@@H]3CC[C@@]4(C)C[C@]3(CC[C@@H]21)c1cnn(-c2ccccc2Cl)c14` were 10.1 µM, 34.6 µM, 25.4 µM and 21.5 µM.
The matching figures for `CCOC(=O)[C@]1(C)CCC[C@@]2(C)[C@@H]3CC[C@@]4(C)C[C@]3(CC[C@@H]21)c1cnn(-c2cccc(Cl)c2)c14`: 9.54 µM, > 50 µM, 26.3 µM and 28.2 µM.
As for `CCOC(=O)[C@]1(C)CCC[C@@]2(C)[C@@H]3CC[C@@]4(C)C[C@]3(CC[C@@H]21)c1cnn(-c2cccc(Br)c2)c14`, the IC50 was 3.27 µM in the experiment on Raji, > 50 µM in the experiment on HeLa, 34.9 µM in the experiment on SGC-7901 and 26.5 µM in the experiment on A549.
Regarding `CCOC(=O)[C@]1(C)CCC[C@@]2(C)[C@@H]3CC[C@@]4(C)C[C@]3(CC[C@@H]21)c1cnn(-c2ccc(Br)cc2)c14`, the IC50 in the experiment with Raji is 4.78 µM; in the experiment with HeLa it was > 50 µM; with SGC-7901 it was 29.6 µM; in the experiment with A549 it was 23.1 µM.
Consider `CCOC(=O)[C@]1(C)CCC[C@@]2(C)[C@@H]3CC[C@@]4(C)C[C@]3(CC[C@@H]21)c1cnn(-c2ccccc2C)c14`, for which the IC50 in the experiment with Raji was 7.71 µM; with HeLa, 15.2 µM; in the experiment with SGC-7901 it was 35.3 µM; with A549, 19 µM.
The matching figures for `CCOC(=O)[C@]1(C)CCC[C@@]2(C)[C@@H]3CC[C@@]4(C)C[C@]3(CC[C@@H]21)c1cnn(-c2cccc(C)c2)c14`: 4.84 µM, > 50 µM, 13.6 µM and 12.4 µM.
Taken in the same sequence, the figures for `CCOC(=O)[C@]1(C)CCC[C@@]2(C)[C@@H]3CC[C@@]4(C)C[C@]3(CC[C@@H]21)c1cnn(-c2ccc(C)cc2)c14` were 8.61 µM, > 50 µM, 34.9 µM and 18.8 µM.
As to `CCOC(=O)[C@]1(C)CCC[C@@]2(C)[C@@H]3CC[C@@]4(C)C[C@]3(CC[C@@H]21)c1cnn(-c2cccc([N+](=O)[O-])c2)c14`, the IC50 in the experiment on Raji is 7.4 µM; in the experiment with HeLa it was > 50 µM; in the experiment with SGC-7901 it was > 50 µM; in the experiment on A549, > 50 µM.
`CCOC(=O)[C@]1(C)CCC[C@@]2(C)[C@@H]3CC[C@@]4(C)C[C@]3(CC[C@@H]21)c1cnn(-c2ccc(F)cc2F)c14`: the IC50 was 9.96 µM with Raji, > 50 µM in the experiment with HeLa, 28.4 µM with SGC-7901 and 20.1 µM in the experiment with A549.
The matching figures for `CCOC(=O)[C@]1(C)CCC[C@@]2(C)[C@@H]3CC[C@@]4(C)C[C@]3(CC[C@@H]21)c1cnn(-c2cc(F)ccc2F)c14`: 7.11 µM, > 50 µM, > 50 µM and > 50 µM.
Taken in the same sequence, the figures for `CCOC(=O)[C@]1(C)CCC[C@@]2(C)[C@@H]3CC[C@@]4(C)C[C@]3(CC[C@@H]21)c1cnn(-c2cccc(Cl)c2Cl)c14` were 5.13 µM, > 50 µM, > 50 µM and > 50 µM.
The matching figures for `CCOC(=O)[C@]1(C)CCC[C@@]2(C)[C@@H]3CC[C@@]4(C)C[C@]3(CC[C@@H]21)c1cnn(-c2c(Cl)cccc2Cl)c14`: 5.7 µM, 34.9 µM, 27.1 µM and 33.2 µM.
As for `CCOC(=O)[C@]1(C)CCC[C@@]2(C)[C@@H]3CC[C@@]4(C)C[C@]3(CC[C@@H]21)c1cnn(-c2ccc(C)cc2C)c14`, the IC50 in the experiment with Raji is 6.55 µM; in the experiment on HeLa, 43.3 µM; in the experiment on SGC-7901, 18.7 µM; with A549, 16.5 µM.
For the compound `CCOC(=O)[C@]1(C)CCC[C@@]2(C)[C@@H]3CC[C@@]4(C)C[C@]3(CC[C@@H]21)c1cnn(-c2cc(C)ccc2C)c14`, the IC50 was 7.94 µM in the experiment with Raji, 34.3 µM with HeLa, 33 µM in the experiment with SGC-7901 and 17.1 µM in the experiment with A549.
The matching figures for `CCOC(=O)[C@]1(C)CCC[C@@]2(C)[C@@H]3CC[C@@]4(C)C[C@]3(CC[C@@H]21)c1cnn(-c2ccc(C)c(C)c2)c14`: 6.5 µM, 38.2 µM, 38.1 µM and 15.8 µM.
In the case of `CCOC(=O)[C@]1(C)CCC[C@@]2(C)[C@@H]3CC[C@@]4(C)C[C@]3(CC[C@@H]21)[C@@H]1CN(c2ccc(F)cc2)N=C14`, the half-maximal inhibitory concentration (IC50) in the experiment on Raji was 4.51 µM; in the experiment on HeLa, > 50 µM; in the experiment on SGC-7901 it was > 50 µM; with A549, > 50 µM.
`CCOC(=O)[C@]1(C)CCC[C@@]2(C)[C@@H]3CC[C@@]4(C)C[C@]3(CC[C@@H]21)[C@@H]1CN(c2cccc(Cl)c2)N=C14`: the IC50 in the experiment with Raji is 4.57 µM; with HeLa, > 50 µM; in the experiment on SGC-7901, > 50 µM; with A549 it was > 50 µM.
